≈ marks a conversion by molar mass, not a printed value.
How the values were obtained:
Format in all cases: functional
[1] = Evaluation for antiviral activity against herpes simplex virus-1(TK-) (B2006) in primary rabbit kidney cell cultures(PRK) (Concentration required to reduce virus-induced cytopathogenicity by 50%); details: Oryctolagus cuniculus
[2] = system: MT4; assay: Inhibitory effect on the proliferation of human T-lymphocyte (MT-4); details: read-out: ID50 (the source's name)
Summary of the method: (§1)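 Proliferation assay in murine leukemia L1210, human T-lymphoblast Molt-4F and human T-lymphocyte MT-4 cells. ID50 is the dose inhibiting tumor cell proliferation by 50%, expressed in μg/mL.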

[3] = system: Vero; assay: Evaluation in Vero cell cultures for cytotoxicity that is to cause microscopically detectable alteration of normal cell morphology; details: Chlorocebus sabaeus
Summary of the method: (§2)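 Vero cultures were infected with parainfluenza-3, reovirus-1, Sindbis, Coxsackie B4 or Semliki forest virus. Values are concentrations giving 50% reduction of virus-induced cytopathogenicity, or a microscopically detectable alteration of normal cell morphology for cytotoxicity. Each is the average of two separate experiments.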

[4] = system: MOLT-4F; assay: Inhibitory effect on the proliferation of human T-lymphoblast cells (Molt-4F); details: read-out: ID50 (the source's name); summary of the method: as §1
[5] = Evaluation for antiviral activity against herpes simplex virus-1(F) in primary rabbit kidney cell cultures(PRK) (Concentration required to reduce virus-induced cytopathogenicity by 50%); details: Oryctolagus cuniculus
[6] = Evaluation for antiviral activity against herpes simplex virus-2(Lyons) in primary rabbit kidney cell cultures(PRK) (Concentration required to reduce virus-induced cytopathogenicity by 50%); details: Oryctolagus cuniculus
[7] = Evaluation for antiviral activity against herpes simplex virus-1 (McIntyre) in primary rabbit kidney cell cultures(PRK) (Concentration required to reduce virus-induced cytopathogenicity by 50%); details: Oryctolagus cuniculus
[8] = system: HeLa; assay: Evaluation for antiviral activity against Coxsackie virus B4 in HeLa cell cultures (Concentration required to reduce virus-induced cytopathogenicity by 50%); details: Homo sapiens
Summary of the method: (§3)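 HeLa cultures were infected with respiratory syncytial, vesicular stomatitis, Coxsackie B4 or polio-1 virus. The antiviral end-point is 50% reduction of virus-induced cytopathogenicity. Cytotoxicity is the minimum concentration producing microscopically detectable alteration of normal cell morphology.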

[9] = system: L1210; assay: Inhibitory effect on the proliferation of murine leukemia cells (L1210); details: Mus musculus, read-out: ID50 (the source's name); summary of the method: as §1
[10] = system: HeLa; assay: Compound was evaluated for antiviral activity against respiratory syncitial virus (long) in HeLa cell cultures (Concentration required to reduce virus-induced cytopathogenicity by 50%); details: Homo sapiens; summary of the method: as §3
[11] = Evaluation for antiviral activity against vesicular stomatitis virus in primary rabbit kidney cell cultures(PRK) (Concentration required to reduce virus-induced cytopathogenicity by 50%); details: Oryctolagus cuniculus
[12] = system: Vero; assay: Evaluation for antiviral activity against parainfluenza-3 virus in Vero cell cultures (Concentration required to reduce virus-induced cytopathogenicity by 50%); details: Chlorocebus sabaeus; summary of the method: as §2
[13] = system: HeLa; assay: Evaluation in HeLa cell cultures for cytotoxicity that is to cause microscopically detectable alteration of normal cell morphology; details: Homo sapiens; summary of the method: as §3
[14] = Evaluated for antiviral activity against herpes simplex virus-1(KOS) in primary rabbit kidney cell cultures(PRK) (Concentration required to reduce virus-induced cytopathogenicity by 50%); details: Oryctolagus cuniculus
[15] = Evaluation in PRK cell cultures for cytotoxicity that is to cause microscopically detectable alteration of normal cell morphology; details: Oryctolagus cuniculus
[16] = system: Vero; assay: Evaluation for antiviral activity against reo virus-1 in Vero cell cultures (Concentration required to reduce virus-induced cytopathogenicity by 50%); details: Chlorocebus sabaeus; summary of the method: as §2
[17] = system: Vero; assay: Evaluation for antiviral activity against Coxsackie virus B4 in Vero cell cultures (Concentration required to reduce virus-induced cytopathogenicity by 50%); details: Chlorocebus sabaeus; summary of the method: as §2
[18] = system: HeLa; assay: Evaluation for antiviral activity against vesicular stomatitis virus in HeLa cell cultures (Concentration required to reduce virus-induced cytopathogenicity by 50%); details: Homo sapiens; summary of the method: as §3
[19] = Evaluation for antiviral activity against herpes simplex virus-2(G) in primary rabbit kidney cell cultures(PRK) (Concentration required to reduce virus-induced cytopathogenicity by 50%); details: Oryctolagus cuniculus
[20] = system: HeLa; assay: Evaluation for antiviral activity against polio virus-1 in HeLa cell cultures (Concentration required to reduce virus-induced cytopathogenicity by 50%); details: Homo sapiens; summary of the method: as §3
[21] = system: Vero; assay: Evaluation for antiviral activity against forest virus in Vero cell cultures (Concentration required to reduce virus-induced cytopathogenicity by 50%); details: Chlorocebus sabaeus; summary of the method: as §2
[22] = Evaluation for antiviral activity against vaccinia virus in primary rabbit kidney cell cultures(PRK) (Concentration required to reduce virus-induced cytopathogenicity by 50%); details: Oryctolagus cuniculus
[23] = Evaluation for antiviral activity against herpes simplex virus-2(196) in primary rabbit kidney cell cultures(PRK) (Concentration required to reduce virus-induced cytopathogenicity by 50%); details: Oryctolagus cuniculus
[24] = system: Vero; assay: Evaluation for antiviral activity against Sindbis virus in Vero cell cultures (Concentration required to reduce virus-induced cytopathogenicity by 50%); details: Chlorocebus sabaeus; summary of the method: as §2
[25] = system: Influenza A virus; assay: Concentration required to reduce influenza virus A (ishikawa) induced cytopathogenicity by 50%
Summary of the method: (§4)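 Influenza A and B virus replication in MDCK cultures. Antiviral value is the concentration giving 50% reduction of virus-induced cytopathogenicity. Cytotoxicity is the concentration causing a microscopically detectable change in normal cell morphology.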

[26] = system: MDCK; assay: Compound was evaluated in MDCK cell cultures for cytotoxicity that is to cause microscopically detectable alteration of normal cell morphology; details: Canis lupus familiaris; summary of the method: as §4
[27] = system: Influenza B virus; assay: Concentration required to reduce influenza virus B (singapore) induced cytopathogenicity by 50%; summary of the method: as §4

COc1ccc2[nH]c3c(c2c1)CCN1OCSC[C@@H](N)[C@H]31
MIC [1]: > 4 µg/mL
IC50 [2]: 1.99 µg/mL (≈ 6.52 µM)
MCC [3]: > 2.5 µg/mL
IC50 [4]: 0.94 µg/mL (≈ 3.08 µM)
MIC [5]: > 4 µg/mL
MIC [6]: > 4 µg/mL
MIC [7]: > 4 µg/mL
MIC [8]: > 1 µg/mL
IC50 [9]: 6.54 µg/mL (≈ 21.4 µM)
MIC [10]: > 1.6 µg/mL
MIC [11]: > 4 µg/mL
MIC [12]: > 1 µg/mL
MCC [13]: 4 µg/mL
MIC [14]: > 4 µg/mL
MCC [15]: > 10 µg/mL
MIC [16]: > 1 µg/mL
MIC [17]: > 1 µg/mL
MIC [18]: > 1 µg/mL
MIC [19]: > 4 µg/mL
MIC [20]: > 1 µg/mL
MIC [21]: > 1 µg/mL
MIC [22]: > 4 µg/mL
MIC [23]: > 4 µg/mL
MIC [24]: > 1 µg/mL

N[C@H]1CSCON2CCc3c([nH]c4ccccc34)[C@H]12
MIC [1]: > 4 µg/mL
MIC [25]: > 1.6 µg/mL
IC50 [2]: 0.77 µg/mL (≈ 2.8 µM)
MCC [3]: > 10 µg/mL
IC50 [4]: 0.6 µg/mL (≈ 2.18 µM)
MIC [5]: 2 µg/mL (≈ 7.26 µM)
MIC [6]: 2 µg/mL (≈ 7.26 µM)
MIC [7]: > 4 µg/mL
MIC [8]: > 1 µg/mL
MCC [26]: 8 µg/mL
IC50 [9]: 1.4 µg/mL (≈ 5.08 µM)
MIC [10]: > 1.6 µg/mL
MIC [11]: > 4 µg/mL
MIC [12]: > 4 µg/mL
MCC [13]: > 4 µg/mL
MIC [14]: > 4 µg/mL
MIC [27]: > 1.6 µg/mL
MCC [15]: 10 µg/mL
MIC [16]: > 4 µg/mL
MIC [17]: > 4 µg/mL
MIC [18]: > 1 µg/mL
MIC [19]: > 4 µg/mL
MIC [20]: > 1 µg/mL
MIC [21]: > 4 µg/mL
MIC [22]: > 4 µg/mL
MIC [23]: 2 µg/mL (≈ 7.26 µM)
MIC [24]: > 4 µg/mL

N[C@@H]1CSCON2CCc3c([nH]c4ccccc34)[C@@H]12
MIC [1]: > 10 µg/mL
MIC [25]: > 8 µg/mL
IC50 [2]: 4.5 µg/mL (≈ 16.3 µM)
MCC [3]: 40 µg/mL
IC50 [4]: 5.14 µg/mL (≈ 18.7 µM)
MIC [5]: > 10 µg/mL
MIC [6]: > 10 µg/mL
MIC [7]: > 10 µg/mL
MIC [8]: > 10 µg/mL
MCC [26]: 15 µg/mL
IC50 [9]: 17.4 µg/mL (≈ 63.2 µM)
MIC [10]: > 8 µg/mL
MIC [11]: > 10 µg/mL
MIC [12]: > 10 µg/mL
MCC [13]: > 10 µg/mL
MIC [14]: > 10 µg/mL
MIC [27]: > 8 µg/mL
MCC [15]: 40 µg/mL
MIC [16]: > 10 µg/mL
MIC [17]: > 10 µg/mL
MIC [18]: > 10 µg/mL
MIC [19]: > 10 µg/mL
MIC [20]: > 10 µg/mL
MIC [21]: > 10 µg/mL
MIC [22]: > 10 µg/mL
MIC [23]: > 10 µg/mL
MIC [24]: > 10 µg/mL

— ChEMBL document CHEMBL1125540, “Antiviral and antitumor structure-activity relationship studies on tetracyclic eudistomines” (1992)
